Reference: ChEMBL document CHEMBL4689842, “EUbOPEN Chemogenomics Library wave 1” (2021)

System: U2OS
Assay: Multiplex assay against U2OS
Type: toxicity, cell-based
Conditions: human
How it was run: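 Hoechst33342, BioTracker Green Microtubule Cytoskeleton Dye, MitoTracker Red and Annexin V Alexa Fluor 680 were added to live cells at seeding, and imaging on a CQ1 microscope at 37°C and 5% CO2 followed compound addition. Gating by CellPathfinder machine learning separated cells into Hoechst high-intensity objects or normal cells, then normal cells into healthy, pyknosed or fragmented nuclei, then pyknosed cells into mitotic or apoptotic. Per cents of healthy-nucleus cells are reported for the tubulin, mitochondrial-mass and membrane-permeability phenotypes.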

[1] = 12 h, 1 µM, compound concentration 1 uM, replicate 1
[2] = 12 h, 1 µM, compound concentration 1 uM, replicate 2
[3] = 12 h, 10 µM, compound concentration 10 uM, replicate 1
[4] = 12 h, 10 µM, compound concentration 10 uM, replicate 2
[5] = 24 h, 1 µM, compound concentration 1 uM, replicate 1
[6] = 24 h, 1 µM, compound concentration 1 uM, replicate 2
[7] = 24 h, 10 µM, compound concentration 10 uM, replicate 1
[8] = 24 h, 10 µM, compound concentration 10 uM, replicate 2
[9] = 48 h, 1 µM, compound concentration 1 uM, replicate 1
[10] = 48 h, 1 µM, compound concentration 1 uM, replicate 2
[11] = 48 h, 10 µM, compound concentration 10 uM, replicate 1
[12] = 48 h, 10 µM, compound concentration 10 uM, replicate 2

CCn1c(=O)c(-c2ccc(-c3cncs3)cc2Cl)cc2cnc(Nc3ccc(N4CCN(C)CC4)cc3)nc21
Population Apoptotic (%) [1]: 57%
Population Fragmented Nuclei (%) [1]: 11%
Population Healthy Nuclei (%) [1]: 77%
Population Hoechst High Intensity Objects (%) [1]: 7%
Population Membrane Permeable-Phenotype (%) [1]: 11%
Population Mitochondria Different-Phenotype (%) [1]: 11%
Population Mitotic Cells (%) [1]: 42%
Population Normal (%) [1]: 92%
Population Pyknosed Nuclei (%) [1]: 11%
Population Tubulin-Different-Phenotype (%) [1]: 7%
Total Cell Count [1]: 162
Population Apoptotic (%) [2]: 75%
Population Fragmented Nuclei (%) [2]: 9%
Population Healthy Nuclei (%) [2]: 78%
Population Membrane Permeable-Phenotype (%) [2]: 3%
Population Mitochondria Different-Phenotype (%) [2]: 17%
Population Mitotic Cells (%) [2]: 25%
Population Tubulin-Different-Phenotype (%) [2]: 19%
Total Cell Count [2]: 76
Population Apoptotic (%) [3]: 84%
Population Fragmented Nuclei (%) [3]: 40%
Population Healthy Nuclei (%) [3]: 5%
Population Hoechst High Intensity Objects (%) [3]: 77%
Population Membrane Permeable-Phenotype (%) [3]: 38%
Population Mitochondria Different-Phenotype (%) [3]: 53%
Population Mitotic Cells (%) [3]: 15%
Population Normal (%) [3]: 22%
Population Pyknosed Nuclei (%) [3]: 54%
Population Tubulin-Different-Phenotype (%) [3]: 84%
Total Cell Count [3]: 177
Population Apoptotic (%) [4]: 11%
Population Fragmented Nuclei (%) [4]: 8%
Population Healthy Nuclei (%) [4]: 79%
Population Hoechst High Intensity Objects (%) [4]: 4%
Population Membrane Permeable-Phenotype (%) [4]: 5%
Population Mitochondria Different-Phenotype (%) [4]: 29%
Population Mitotic Cells (%) [4]: 88%
Population Normal (%) [4]: 96%
Population Pyknosed Nuclei (%) [4]: 12%
Population Tubulin-Different-Phenotype (%) [4]: 15%
Total Cell Count [4]: 77
Population Apoptotic (%) [5]: 38%
Population Fragmented Nuclei (%) [5]: 10%
Population Healthy Nuclei (%) [5]: 78%
Population Hoechst High Intensity Objects (%) [5]: 4%
Population Membrane Permeable-Phenotype (%) [5]: 6%
Population Mitochondria Different-Phenotype (%) [5]: 6%
Population Mitotic Cells (%) [5]: 61%
Population Normal (%) [5]: 95%
Population Pyknosed Nuclei (%) [5]: 10%
Population Tubulin-Different-Phenotype (%) [5]: 7%
Total Cell Count [5]: 161
Population Apoptotic (%) [6]: 46%
Population Fragmented Nuclei (%) [6]: 15%
Population Healthy Nuclei (%) [6]: 68%
Population Membrane Permeable-Phenotype (%) [6]: 1%
Population Mitochondria Different-Phenotype (%) [6]: 5%
Population Mitotic Cells (%) [6]: 53%
Population Pyknosed Nuclei (%) [6]: 16%
Population Tubulin-Different-Phenotype (%) [6]: 20%
Total Cell Count [6]: 74
Population Apoptotic (%) [7]: 97%
Population Fragmented Nuclei (%) [7]: 30%
Population Healthy Nuclei (%) [7]: 0%
Population Hoechst High Intensity Objects (%) [7]: 78%
Population Membrane Permeable-Phenotype (%) [7]: 100%
Population Mitochondria Different-Phenotype (%) [7]: 100%
Population Mitotic Cells (%) [7]: 2%
Population Normal (%) [7]: 21%
Population Pyknosed Nuclei (%) [7]: 69%
Population Tubulin-Different-Phenotype (%) [7]: 100%
Total Cell Count [7]: 212
Population Apoptotic (%) [8]: 27%
Population Fragmented Nuclei (%) [8]: 14%
Population Healthy Nuclei (%) [8]: 71%
Population Hoechst High Intensity Objects (%) [8]: 3%
Population Membrane Permeable-Phenotype (%) [8]: 7%
Population Mitochondria Different-Phenotype (%) [8]: 23%
Population Mitotic Cells (%) [8]: 72%
Population Normal (%) [8]: 96%
Population Pyknosed Nuclei (%) [8]: 14%
Population Tubulin-Different-Phenotype (%) [8]: 8%
Total Cell Count [8]: 83
Population Apoptotic (%) [9]: 60%
Population Fragmented Nuclei (%) [9]: 6%
Population Healthy Nuclei (%) [9]: 85%
Population Hoechst High Intensity Objects (%) [9]: 3%
Population Membrane Permeable-Phenotype (%) [9]: 3%
Population Mitochondria Different-Phenotype (%) [9]: 9%
Population Mitotic Cells (%) [9]: 40%
Population Normal (%) [9]: 96%
Population Pyknosed Nuclei (%) [9]: 8%
Population Tubulin-Different-Phenotype (%) [9]: 9%
Total Cell Count [9]: 186
Population Apoptotic (%) [10]: 50%
Population Fragmented Nuclei (%) [10]: 8%
Population Healthy Nuclei (%) [10]: 79%
Population Hoechst High Intensity Objects (%) [10]: 8%
Population Membrane Permeable-Phenotype (%) [10]: 7%
Population Mitochondria Different-Phenotype (%) [10]: 20%
Population Mitotic Cells (%) [10]: 50%
Population Normal (%) [10]: 92%
Population Pyknosed Nuclei (%) [10]: 12%
Population Tubulin-Different-Phenotype (%) [10]: 23%
Total Cell Count [10]: 105
Population Apoptotic (%) [11]: 93%
Population Fragmented Nuclei (%) [11]: 31%
Population Healthy Nuclei (%) [11]: 0%
Population Hoechst High Intensity Objects (%) [11]: 80%
Population Membrane Permeable-Phenotype (%) [11]: 25%
Population Mitochondria Different-Phenotype (%) [11]: 25%
Population Mitotic Cells (%) [11]: 6%
Population Normal (%) [11]: 19%
Population Pyknosed Nuclei (%) [11]: 67%
Population Tubulin-Different-Phenotype (%) [11]: 50%
Total Cell Count [11]: 321
Population Apoptotic (%) [12]: 57%
Population Fragmented Nuclei (%) [12]: 16%
Population Healthy Nuclei (%) [12]: 70%
Population Hoechst High Intensity Objects (%) [12]: 3%
Population Membrane Permeable-Phenotype (%) [12]: 16%
Population Mitochondria Different-Phenotype (%) [12]: 24%
Population Mitotic Cells (%) [12]: 42%
Population Normal (%) [12]: 96%
Population Pyknosed Nuclei (%) [12]: 13%
Population Tubulin-Different-Phenotype (%) [12]: 18%
Total Cell Count [12]: 125

O=C(Nc1ccc(-c2ccnc(Nc3ccc(N4CCOCC4)cc3)n2)cc1)[C@@H]1CCCN1
Population Apoptotic (%) [1]: 45%
Population Fragmented Nuclei (%) [1]: 11%
Population Healthy Nuclei (%) [1]: 76%
Population Hoechst High Intensity Objects (%) [1]: 3%
Population Membrane Permeable-Phenotype (%) [1]: 6%
Population Mitochondria Different-Phenotype (%) [1]: 10%
Population Mitotic Cells (%) [1]: 55%
Population Normal (%) [1]: 96%
Population Pyknosed Nuclei (%) [1]: 11%
Population Tubulin-Different-Phenotype (%) [1]: 16%
Total Cell Count [1]: 100
Population Apoptotic (%) [2]: 33%
Population Fragmented Nuclei (%) [2]: 13%
Population Hoechst High Intensity Objects (%) [2]: 7%
Population Membrane Permeable-Phenotype (%) [2]: 4%
Population Mitotic Cells (%) [2]: 66%
Population Normal (%) [2]: 92%
Population Pyknosed Nuclei (%) [2]: 10%
Population Tubulin-Different-Phenotype (%) [2]: 10%
Total Cell Count [2]: 65
Population Apoptotic (%) [3]: 62%
Population Fragmented Nuclei (%) [3]: 13%
Population Healthy Nuclei (%) [3]: 66%
Population Hoechst High Intensity Objects (%) [3]: 7%
Population Membrane Permeable-Phenotype (%) [3]: 12%
Population Mitochondria Different-Phenotype (%) [3]: 74%
Population Mitotic Cells (%) [3]: 37%
Population Normal (%) [3]: 92%
Population Pyknosed Nuclei (%) [3]: 20%
Population Tubulin-Different-Phenotype (%) [3]: 97%
Total Cell Count [3]: 176
Population Apoptotic (%) [4]: 77%
Population Fragmented Nuclei (%) [4]: 7%
Population Healthy Nuclei (%) [4]: 77%
Population Hoechst High Intensity Objects (%) [4]: 5%
Population Membrane Permeable-Phenotype (%) [4]: 8%
Population Mitochondria Different-Phenotype (%) [4]: 28%
Population Mitotic Cells (%) [4]: 22%
Population Normal (%) [4]: 94%
Population Pyknosed Nuclei (%) [4]: 14%
Population Tubulin-Different-Phenotype (%) [4]: 44%
Total Cell Count [4]: 65
Population Apoptotic (%) [5]: 41%
Population Fragmented Nuclei (%) [5]: 8%
Population Healthy Nuclei (%) [5]: 76%
Population Hoechst High Intensity Objects (%) [5]: 3%
Population Membrane Permeable-Phenotype (%) [5]: 7%
Population Mitochondria Different-Phenotype (%) [5]: 9%
Population Mitotic Cells (%) [5]: 58%
Population Normal (%) [5]: 96%
Population Pyknosed Nuclei (%) [5]: 15%
Population Tubulin-Different-Phenotype (%) [5]: 10%
Total Cell Count [5]: 90
Population Apoptotic (%) [6]: 60%
Population Fragmented Nuclei (%) [6]: 7%
Population Healthy Nuclei (%) [6]: 85%
Population Hoechst High Intensity Objects (%) [6]: 6%
Population Membrane Permeable-Phenotype (%) [6]: 3%
Population Mitochondria Different-Phenotype (%) [6]: 19%
Population Mitotic Cells (%) [6]: 40%
Population Normal (%) [6]: 93%
Population Pyknosed Nuclei (%) [6]: 7%
Total Cell Count [6]: 63
Population Apoptotic (%) [7]: 60%
Population Fragmented Nuclei (%) [7]: 12%
Population Healthy Nuclei (%) [7]: 65%
Population Hoechst High Intensity Objects (%) [7]: 7%
Population Membrane Permeable-Phenotype (%) [7]: 17%
Population Mitochondria Different-Phenotype (%) [7]: 80%
Population Mitotic Cells (%) [7]: 39%
Population Normal (%) [7]: 92%
Population Pyknosed Nuclei (%) [7]: 21%
Population Tubulin-Different-Phenotype (%) [7]: 97%
Total Cell Count [7]: 198
Population Apoptotic (%) [8]: 58%
Population Fragmented Nuclei (%) [8]: 18%
Population Healthy Nuclei (%) [8]: 64%
Population Hoechst High Intensity Objects (%) [8]: 1%
Population Membrane Permeable-Phenotype (%) [8]: 13%
Population Mitochondria Different-Phenotype (%) [8]: 17%
Population Mitotic Cells (%) [8]: 41%
Population Normal (%) [8]: 98%
Population Pyknosed Nuclei (%) [8]: 17%
Population Tubulin-Different-Phenotype (%) [8]: 22%
Total Cell Count [8]: 72
Population Apoptotic (%) [9]: 36%
Population Fragmented Nuclei (%) [9]: 5%
Population Hoechst High Intensity Objects (%) [9]: 1%
Population Membrane Permeable-Phenotype (%) [9]: 4%
Population Mitochondria Different-Phenotype (%) [9]: 8%
Population Mitotic Cells (%) [9]: 63%
Population Normal (%) [9]: 98%
Population Pyknosed Nuclei (%) [9]: 13%
Population Tubulin-Different-Phenotype (%) [9]: 13%
Total Cell Count [9]: 94
Population Apoptotic (%) [10]: 0%
Population Fragmented Nuclei (%) [10]: 10%
Population Healthy Nuclei (%) [10]: 80%
Population Hoechst High Intensity Objects (%) [10]: 5%
Population Membrane Permeable-Phenotype (%) [10]: 5%
Population Mitochondria Different-Phenotype (%) [10]: 12%
Population Mitotic Cells (%) [10]: 100%
Population Normal (%) [10]: 94%
Population Pyknosed Nuclei (%) [10]: 9%
Population Tubulin-Different-Phenotype (%) [10]: 16%
Total Cell Count [10]: 61
Population Apoptotic (%) [11]: 67%
Population Fragmented Nuclei (%) [11]: 24%
Population Healthy Nuclei (%) [11]: 48%
Population Hoechst High Intensity Objects (%) [11]: 6%
Population Membrane Permeable-Phenotype (%) [11]: 18%
Population Mitochondria Different-Phenotype (%) [11]: 53%
Population Mitotic Cells (%) [11]: 32%
Population Normal (%) [11]: 93%
Population Pyknosed Nuclei (%) [11]: 26%
Population Tubulin-Different-Phenotype (%) [11]: 86%
Total Cell Count [11]: 289
Population Apoptotic (%) [12]: 60%
Population Fragmented Nuclei (%) [12]: 9%
Population Healthy Nuclei (%) [12]: 70%
Population Hoechst High Intensity Objects (%) [12]: 8%
Population Membrane Permeable-Phenotype (%) [12]: 28%
Population Mitochondria Different-Phenotype (%) [12]: 32%
Population Mitotic Cells (%) [12]: 40%
Population Normal (%) [12]: 91%
Population Pyknosed Nuclei (%) [12]: 20%
Population Tubulin-Different-Phenotype (%) [12]: 23%
Total Cell Count [12]: 125
